# Tests used:
# [1] = biological target: Beta-1 adrenergic receptor (Cavia porcellus) (UniProt B0FL73)
# [2] = biological target: Beta-2 adrenergic receptor (Cavia porcellus) (UniProt Q8K4Z4)
# Homo sapiens [3] = species on record: Homo sapiens; experiment: Compound was evaluated for the inhibition of U-46,619-induced human platelet aggregation (Antiaggregatory activity); assay type: functional
# Outline: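 Washed human platelets (ACD blood from aspirin-free donors, apyrase-washed, resuspended in calcium-containing modified Tyrode's pH 7.4, 3×10^8/mL) preincubated with vehicle or drug 3 min at 37 °C, then challenged with the minimum U46619 dose (0.8-2.0 μM) giving maximal irreversible aggregation; turbidometric readout ≥2 min; IC50 from % inhibition vs log concentration plots; mean ± SEM, 3-4 donors.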
# Homo sapiens [4] = species on record: Homo sapiens; experiment: Compound was evaluated for the secretion of [14C]- Serotonin (Antisecretory activity); assay type: functional
# Outline: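 [14C]serotonin release measured in the same U46619-challenged washed human platelet samples as aggregation: supernatant radioactivity after 10000g 30 s spin, scintillation counting, relative to total after lysis; net U46619-evoked release as % of total; IC50 from % inhibition of maximal release vs log concentration; mean ± SEM, ≥3 preparations.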
# Chain of Beta-2 adrenergic receptor (Cavia porcellus) (Q8K4Z4 whole entry, looked up): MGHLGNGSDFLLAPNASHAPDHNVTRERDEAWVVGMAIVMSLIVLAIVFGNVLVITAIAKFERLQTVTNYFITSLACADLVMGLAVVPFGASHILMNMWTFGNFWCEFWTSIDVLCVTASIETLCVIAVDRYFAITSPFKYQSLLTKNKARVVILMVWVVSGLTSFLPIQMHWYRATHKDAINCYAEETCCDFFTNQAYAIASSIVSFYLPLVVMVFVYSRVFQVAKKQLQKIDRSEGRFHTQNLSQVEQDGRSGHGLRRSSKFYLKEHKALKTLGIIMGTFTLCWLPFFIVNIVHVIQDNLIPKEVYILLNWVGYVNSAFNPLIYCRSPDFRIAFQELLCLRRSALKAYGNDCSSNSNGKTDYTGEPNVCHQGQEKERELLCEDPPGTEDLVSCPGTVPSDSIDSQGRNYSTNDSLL
# Chain of Beta-1 adrenergic receptor (Cavia porcellus) (B0FL73 1-467): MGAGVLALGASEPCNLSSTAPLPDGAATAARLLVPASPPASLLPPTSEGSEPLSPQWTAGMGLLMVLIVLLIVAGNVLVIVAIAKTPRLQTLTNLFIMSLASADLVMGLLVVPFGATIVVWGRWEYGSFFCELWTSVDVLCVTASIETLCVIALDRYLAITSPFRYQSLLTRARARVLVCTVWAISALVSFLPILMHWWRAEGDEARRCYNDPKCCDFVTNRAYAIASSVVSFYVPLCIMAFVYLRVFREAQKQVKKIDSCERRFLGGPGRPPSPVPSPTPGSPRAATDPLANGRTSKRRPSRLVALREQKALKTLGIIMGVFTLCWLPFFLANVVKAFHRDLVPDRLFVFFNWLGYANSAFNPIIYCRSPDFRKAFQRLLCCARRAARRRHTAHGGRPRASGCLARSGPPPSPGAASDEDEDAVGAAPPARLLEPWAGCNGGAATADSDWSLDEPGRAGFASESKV
Structure (SMILES),pD2 [1],pD2 [2],IC50 (Homo sapiens [3]) [µM],IC50 (Homo sapiens [4]) [µM]
COc1cc(CC2NCCc3cc(O)c(O)cc32)cc(OC)c1OC (stereo not drawn),7.1,6.96,,
COc1cc(CC2c3cc(O)c(O)cc3CCN2CCCl)cc(OC)c1OC (stereo not drawn),4.88,5.34,86.6,162
COc1cc(CC2c3cc4c(cc3CCN2CCCl)OS(=O)O4)cc(OC)c1OC (stereo not drawn),5.24,5.58,64.2,166
COc1cc(CC2c3cc(O)c(O)cc3CCN2C)cc(OC)c1OC (stereo not drawn),5.89,6.05,,
COc1cc(C[C@H]2NCCc3cc(O)c(O)cc32)cc(OC)c1OC,5.58,5.63,0.71,0.55
COc1cc(C[C@@H]2NCCc3cc(O)c(O)cc32)cc(OC)c1OC,7.26,7.23,19.3,24.5
COc1cc(CC2c3cc(O)c(O)cc3CCN2Cc2ccccc2)cc(OC)c1OC (stereo not drawn),4.34,5.34,21.2,96.5
COc1cc(CC2c3cc(O)c(O)cc3CCN2CCO)cc(OC)c1OC (stereo not drawn),5.35,5.73,71.6,116
